Results as given in ChEMBL document CHEMBL2010771, “Studies toward novel peptidomimetic inhibitors of thioredoxin-thioredoxin reductase system” (J Med Chem, 2012).
Activity calls are given as the source filed them. The rule behind the calls is not given here.

Key:
[1] = Cytotoxicity against mouse PancO2 cells after 72 hrs by crystal violet staining; type: functional; settings: read-out: LD50 (the source's name)
[2] = Inhibition of human recombinant Trx1/TrxR assessed as reduction in number of free thiols from reduced insulin after 30 mins by insulin reduction assay
Method in brief: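 At least seven compound concentrations. Incubated 30 min at 37 °C, stopped with 8 mM DTNB in 8 M guanidine HCl, A412. IC50 from four-parameter logistic fit. Triplicates, mean ± SD, n ≥ 3.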

EMT6 = assay: Cytotoxicity against mouse EMT6 cells after 72 hrs by crystal violet staining; type: functional; settings: EMT6, 72 h, read-out: LD50 (the source's name)
[3] = Cytotoxicity against mouse B78 cells after 72 hrs by crystal violet staining; type: functional; settings: B78, 72 h, read-out: LD50 (the source's name)
Mus musculus [4] = assay: Toxicity in mouse EMT6 cells allografted BALB/c mouse assessed as change in body weight at 14 mg/kg, ip qd for 7 days measured on day 5; type: organism-based; parameters: dose 14 mg/kg, route intraperitoneal; settings: in vivo, 168 h
Method in brief: (§1)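 BALB/c mice, 8−12 weeks old, inoculated sc with 3.5 × 10^5 EMT6 cells into the depilated right thigh. Intraperitoneal dosing in DMSO began on day 7, when tumors reached a longer diameter of 5−7 mm, and was given daily. Controls received ip DMSO. Tumor volume was followed by calipers as longer × shorter²/2. Survival and body weight were monitored.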

Mus musculus [5] = assay: Toxicity in mouse EMT6 cells allografted BALB/c mouse assessed as mortality at 14 mg/kg, ip qd for 7 days measured on day 5; type: organism-based; parameters: dose 14 mg/kg, route intraperitoneal; settings: in vivo, 168 h; method in brief: as §1
Raji [6] = assay: Induction of Trx protein expression in human Raji cells at 10 to 20 uM after 4 to 8 hrs by Western blot analysis; type: functional, cell-based
Method in brief: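 Raji cells exposed to compound for 4 and 8 h, washed and lysed in 0.1% NP40 with protease inhibitors. Equal protein (BCA) run on 15% SDS-PAGE and blotted to nitrocellulose, blocked in TBST with 5% BSA. Probed overnight with rabbit anti-thioredoxin and mouse anti-tubulin, then HRP secondaries for 45 min. ECL luminol/coumaric acid detection.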

T-24 = assay: Cytotoxicity against human T24 cells after 72 hrs by crystal violet staining; type: functional; settings: T-24, 72 h, read-out: LD50 (the source's name)
[7] = Cytotoxicity against mouse MEF cells; type: cell-based; settings: read-out: LD50 (the source's name)
Method in brief: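 Fibroblasts came from BALB/c embryos at E13.5 by 0.2% trypsin digestion at 37 °C for 10 min and were cultured in DMEM. Viability is % of solvent controls with DMSO ≤1%; n ≥ 3.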

Ramos = assay: Cytotoxicity against human Ramos cells after 72 hrs by MTT assay; type: functional; settings: read-out: LD50 (the source's name)
Method in brief: (§2)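 Suspension cells were grown in RPMI-1640 with 10% heat-inactivated FBS and exposed to compound for 72 h with DMSO ≤1%. MTT (5 mg/mL solution) was added for 4 h, then plates were centrifuged, cells lysed in DMSO and read at A570. Viability is % of solvent controls, background-corrected; n ≥ 3.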

Raji [8] = assay: Induction of Trx mRNA expression in human Raji cells at 5 to 10 uM after 4 to 24 hrs by RT-PCR analysis; type: functional, cell-based
K562 = assay: Cytotoxicity against human K562 cells after 72 hrs by MTT assay; type: functional; settings: K562, 72 h, read-out: LD50 (the source's name); method in brief: as §2
CT26 = assay: Cytotoxicity against wild type mouse CT26 cells after 72 hrs by crystal violet staining; type: functional; settings: CT26, 72 h, read-out: LD50 (the source's name)
[9] = Cytotoxicity against human PBMC cells after 72 hrs by XTT assay; type: cell-based; settings: read-out: LD50
Method in brief: (§3)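 hPBMC were isolated from healthy donors on Histopaque 1077 and kept in RPMI. Bone marrow came from female BALB/c mice and was cultured in Iscove's medium with 10% FBS and 100 U IL-3. After compound exposure, cells got XTT at 0.3 mg/mL for 4 h, read at A490 against 690 nm. Viability is % of DMSO controls; n ≥ 3.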

[10] = Cytotoxicity against mouse bone marrow cells after 72 hrs by XTT assay; type: cell-based, Bone marrow cell; settings: read-out: LD50; method in brief: as §3
Raji [11] = assay: Cytotoxicity against human Raji cells after 72 hrs by MTT assay; type: functional; settings: read-out: LD50 (the source's name); method in brief: as §2
[12] = Chemical stability of the compound; type: physicochemical

Row | Structure (SMILES) | CC50 [1] | IC50 [2] | CC50 (EMT6) | also measured
1 | C=C(COS(=O)(=O)c1ccc(C)cc1)C(=O)N(Cc1ccccc1)[C@@H](CC(C)C)C(=O)NCC(=O)OCc1ccccc1 | > 50 µM | 22.3 µM | > 50 µM | –
2 | COC(=O)C(CBr)CBr | > 50 µM | 1.2 µM | > 50 µM | –
3 | CC(C)C[C@@H](C(=O)NCC(=O)OCc1ccccc1)N(Cc1ccccc1)C(=O)C(CBr)CBr | – | > 50 µM | – | –
4 | C=C(CBr)C(=O)OC [METHYL BROMOMETHYL ACRYLATE] | > 50 µM | 0.44 µM | > 50 µM | –
5 | C=C(CBr)C(=O)N(Cc1ccc(OC)cc1OC)[C@@H](CC(C)C)C(=O)NCC(=O)OCC | > 50 µM | 8.9 µM | > 50 µM | –
6 | CC(C)C[C@@H](C(=O)NCC(=O)OCc1ccccc1)N(Cc1ccccc1)C(=O)C(CI)CI | – | > 50 µM | – | –
7 | CCC(C)SSc1ncc[nH]1 (centres undefined) [PX-12] | 3.9 µM | 12.3 µM | 11.6 µM | CC50 [3]: 5 µM; Activity (Mus musculus [4]): Toxic; Activity (Mus musculus [5]): Toxic; Activity (Raji [6]): Active; CC50 (T-24): 4.6 µM; CC50 [7]: 2.7 µM; CC50 (Ramos): 3.4 µM; Activity (Raji [8]): Active; CC50 (K562): 5.5 µM; CC50 (CT26): 5.2 µM; CC50 at 72 h [9]: > 25 µM; CC50 at 72 h [10]: > 12.5 µM; CC50 (Raji [11]): 8.8 µM
8 | C=C(COC(=O)c1c(C(F)(F)F)cccc1C(F)(F)F)C(=O)OC | > 25 µM | 0.4 µM | > 25 µM | Stability [12]: Unstable
